# Screens as filed in PubChem.
# INS promoter act – activators of insulin promoter-driven GFP, primary screen, imaging, TRM-6 cells (human fetal islet line), eGFP reporter, cell count; plate-scaled: unstimulated 0, stimulated control 100; activation, % at 2 µM; hit rate 0.81% among 130,000; AID 1296, 2008;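 active = activation at 2 µM above a set limit, confirmed on inspection of the cell images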;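 also: share of cells whose green reporter signal exceeds an intensity cutoff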
#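 System – TRM-6 insulin promoter–eGFP reporter cells · Probe or stimulus – 0.75 µM tamoxifen as reporter inducer · Dosing – single-point 2 µM compound dose · Incubation – tamoxifen pre-incubation 15 h overnight, then compound exposure 48 h at 37 °C · Measured by – fixed-cell fluorescence microscopy, eGFP plus Hoechst · Evaluation – percent GFP-positive cells normalized to per-plate controls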
# Hits are given with their value; n = inactive; [ ] = dose if it differs, or a comment. The sample as a whole holds a higher share of hits than the screen did.
SMILES,INS promoter act
C=CCn1c(SCc2ccc(C#N)cc2)nnc1-c1cccc(OC)c1,164
O=C1CCCC(O)=C1C=NCc1ccccc1,n
CCC(C)NS(=O)(=O)c1ccc(OCC(=O)NCc2ccc3c(c2)OCO3)cc1 (configuration not stated),n
CCOC(=O)c1c(NC(=S)Nc2ccc(Cl)cc2)sc(C)c1C,n
CCCS(=O)(=O)c1c(S(=O)(=O)CCC)c2c(C)cccn2c1C(N)=O,n
CCOC(=O)C1CCCN(C(=O)C2CCN(S(=O)(=O)CC)CC2)C1 (configuration not stated),n
COc1ccc(/C=N/NC(=O)C(C)n2cnc3ccccc3c2=O)cc1 (configuration not stated),n
Cc1ccc(NC2Sc3ccccc3NC2=O)cc1 (configuration not stated),n
O=C(CN1C(=O)/C(=C/c2ccccc2F)Sc2ccccc21)N1CCN(c2ccccn2)CC1,n
COc1cccc(N2CCN(Cc3nc4ccccc4c(=O)[nH]3)CC2)c1,n
Cc1cccc(Nc2ccccc2C(=O)O)c1C,n
Cc1c(Cl)c([N+](=O)[O-])nn1Cc1ccc(C(=O)Nc2ccc(Cl)cn2)o1,n
Cc1c(OCc2ccc([N+](=O)[O-])cc2)ccc2c3c(c(=O)oc12)CCC3,n
Cc1ccc2c(c1)C(O)(CC(=O)/C=C/C=C/c1ccccc1)C(=O)N2 (configuration not stated),n
CC(C)NC(=O)/C=C/C(=O)O,n
CN(C(=O)CSc1nnnn1-c1ccccc1)C1CCS(=O)(=O)C1 (configuration not stated),n
Cc1nnc(NC(=O)CSc2nnc(Cc3ccccc3)n2-c2ccccc2)s1,660.0
CCOC(=O)C1CCN(C(=O)/C=C/c2cccs2)CC1,n
CCS(=O)(=O)N1Cc2ccccc2CC1C(=O)Nc1nnc(SCc2ccc(F)cc2)s1 (configuration not stated),n
O=C(Nc1ccc(S(=O)(=O)N2CCCCC2)cc1)c1ccc(CN2CCc3ccccc3C2)cc1,n
Cc1ncc([N+](=O)[O-])n1Cc1ccc(Br)cc1,n
COc1cc(C(=O)Nc2ccc3c(c2)OCCO3)ccc1OC(F)F,n
CCCCCC/C(=N\NS(C)(=O)=O)c1ccccc1,n
N/C(=N\OC(=O)c1ccc(Br)cc1)c1ccccc1,n
CN(C)C(=O)C1C2NC(=S)N(c3cccc(Cl)c3)C1(C)Oc1ccc(Cl)cc12 (configuration not stated),n
SMILES,INS promoter act
COc1ccc(C2C(C#N)=C(N)Nc3onc(C(C)(C)C)c32)c(OC)c1 (configuration not stated),n
CC(C)CN(CC(C)C)C(=O)C12CCC(C)(C(=O)O1)C2(C)C (configuration not stated),n
COC(=O)C(CCSC)NC(=O)CNS(=O)(=O)c1ccc(Cl)cc1 (configuration not stated),n
OC(CSc1ccc(F)cc1)CN1CCN(c2ccccc2)CC1 (configuration not stated),118
COc1ccc(CNC(=O)C(c2cccs2)N(Cc2ccco2)C(=O)Cc2cccs2)cc1 (configuration not stated),n
Cc1nnc(SCCN2CCOCC2)c2nn(-c3ccccc3F)c(C)c12,n
Cc1cccc(NC(=O)C(=O)NCCCN2CCOCC2)c1,n
O=C(Nc1ccc(Cl)cc1C(=O)Nc1ccc(Br)cn1)c1ccco1,600
CC(C)c1c(O)c2c(n(-c3ccccc3)c1=O)CCCC2,n
COc1ccc(Cn2nnnc2CN2CCC(O)(c3ccc(F)cc3)CC2)cc1,n
CCOc1ccccc1CNC(=O)c1c([N+](=O)[O-])c(C)nn1C,n
CCC(C)c1ccccc1NC(=O)COC(=O)c1ccc2[nH]c3c(c2c1)CCCC3 (configuration not stated),n
Cc1ccc(NC(=O)COc2ccc(CCO)cc2-n2nc3ccccc3n2)cc1C,n
O=C(O)C1=C(C(=O)Nc2cccc(C(F)(F)F)c2)CCCC1,n
CSc1ccccc1NC(=O)c1ccc(CN2CCOCC2)cc1,276.5
COc1ccccc1NS(=O)(=O)c1ccc(N/N=C(\C)C(C)C)c([N+](=O)[O-])c1,n
O=S(=O)(NCC1NCCc2ccccc21)c1ccccc1 (configuration not stated),n
CCCn1nc2cc(C(=O)NCCc3cccs3)ccc2c1OCC,n
CCN1C(=O)c2cccc3c(S(=O)(=O)Nc4ccccc4OC)ccc1c23,n
Cc1ccc(CSC2=NCCN2S(=O)(=O)c2ccccc2)cc1,464
FC(F)(F)c1cccc(-c2nnc(-c3ccccc3)c(N3CCOCC3)n2)c1,233
CCOC(=O)C1=C(C)C(c2ccccc2O)NC(=O)N1 (configuration not stated),n
C=CCOc1ccc(C2CC(C)=NN2c2ccccc2)cc1 (configuration not stated),n
COC(=O)Cc1cc(=O)[nH]c(/N=C(/NC(=O)c2ccccc2)Nc2ccccc2C)n1,n
O=C(COc1ccc(Cl)cc1)Nc1ccccc1C(=O)NCc1ccco1,438
SMILES,INS promoter act
COc1ccc(F)cc1S(=O)(=O)NC1CCCC1,83
CCC1C(=O)N(C)CCc2ccccc21 (configuration not stated),n
CCOC(=O)CC(NC(=O)c1cccc2c1C(=O)N(Cc1cccnc1)C2)c1ccc(OCC)c(OC)c1 (configuration not stated),n
CCOC(=O)C(=O)c1c(-c2ccccc2)nc2ccccn12,450
Clc1cccc(NCc2cn3cccnc3n2)c1,n
COc1cccc(NC(=O)CCc2nc(-c3ccccc3F)no2)c1,n
O=C(CSc1nc2ccccc2c(=O)n1NC(=O)c1ccccc1)c1ccccc1,n
CCCn1c(=O)c2c(nc3n2CCS3)n(C)c1=O,n
Fc1ccc(-c2csc(=S)[nH]2)cc1,279
O=C(CSc1nnc(-c2ccco2)n1CC1CCCO1)NC1CCCC1 (configuration not stated),n
Cc1ccc(S(=O)(=O)/C(C#N)=C/c2c(N3CC(C)OC(C)C3)nc3c(C)cccn3c2=O)cc1 (configuration not stated),n
O=C(O)CCC(=O)Nc1ccc(Br)c(Cl)c1,n
CCOc1ccc(-c2cc(C(=O)N3CCN(c4ccccn4)CC3)c3ccccc3n2)cc1,740
CC(C)(C(=O)c1ccccc1)/[N+]([O-])=C/c1ccccc1F,n
Cc1ccc(OCC(O)CN2C(=O)NC(C)(C)C2=O)c(C)c1 (configuration not stated),n
COc1cc2cc(CN(Cc3cccs3)C(=S)Nc3cccc(C)c3)c(=O)[nH]c2cc1OC,353.8
COC(=O)Cc1ccc(NC(=O)c2cccs2)cc1,460
Cc1cccc(NC(=O)NCCc2c[nH]c3ccccc23)c1,n
Cc1cc(NC(=O)c2ccc3c(c2)OCO3)no1,n
COC(=O)c1c(-c2ccncc2)csc1NC(=O)c1ccoc1C,n
O=C1c2ccccc2CC1(Cc1ccccc1)Cc1ccccc1,n
S=C(c1ccc(-c2ccccc2Cl)o1)N1CCOCC1,n
COC(=O)c1ccccc1N1C(=O)C2C(C1=O)C1C=CC2C12CC2 (configuration not stated),164
CCc1nnc(NC(=O)CN2CCN(c3ccc(Cl)cc3)CC2)s1,n
COc1ccc(NC(=O)c2sc3nc(Cc4ccccc4)cc(C(F)(F)F)c3c2N)cc1OC,n
SMILES,INS promoter act
COc1cc(/C=C(\C#N)c2nc3ccccc3[nH]2)cc(Br)c1OCc1ccc(F)cc1,n
Cc1ccc(-c2noc(CCCC(=O)Nc3cccnc3)n2)cc1,n
Cc1ccc(OCCN2C(=O)NC3(CCc4ccccc4C3)C2=O)cc1 (configuration not stated),n
CCOC(=O)CNC(=O)CSc1nnc(-c2ccccc2)n1Cc1ccco1,n
COc1ccccc1Nc1cc(C(=O)N2CCc3ccccc3C2)c2ccccc2n1,n
Cc1cc(C)c2[nH]c(=O)c(CN(Cc3cccs3)C(=S)NCC3CCCO3)cc2c1 (configuration not stated),n
O=C(OCCN1C(=O)c2cccc3c(N4CCOCC4)ccc(c23)C1=O)c1cc(Cl)cc(Cl)c1,204
